Source: ChEMBL document CHEMBL3621099, “Design and synthesis of carbazole carboxamides as promising inhibitors of Bruton's tyrosine kinase (BTK) and Janus kinase 2 (JAK2)” (Bioorg Med Chem Lett, 2015)

Tests used:
[1] = molecular target: T1, Tyrosine-protein kinase ITK/TSK (Homo sapiens, UniProt Q08881); assay: Inhibition of ITK (unknown origin)
T1 sequence (Q08881 whole entry): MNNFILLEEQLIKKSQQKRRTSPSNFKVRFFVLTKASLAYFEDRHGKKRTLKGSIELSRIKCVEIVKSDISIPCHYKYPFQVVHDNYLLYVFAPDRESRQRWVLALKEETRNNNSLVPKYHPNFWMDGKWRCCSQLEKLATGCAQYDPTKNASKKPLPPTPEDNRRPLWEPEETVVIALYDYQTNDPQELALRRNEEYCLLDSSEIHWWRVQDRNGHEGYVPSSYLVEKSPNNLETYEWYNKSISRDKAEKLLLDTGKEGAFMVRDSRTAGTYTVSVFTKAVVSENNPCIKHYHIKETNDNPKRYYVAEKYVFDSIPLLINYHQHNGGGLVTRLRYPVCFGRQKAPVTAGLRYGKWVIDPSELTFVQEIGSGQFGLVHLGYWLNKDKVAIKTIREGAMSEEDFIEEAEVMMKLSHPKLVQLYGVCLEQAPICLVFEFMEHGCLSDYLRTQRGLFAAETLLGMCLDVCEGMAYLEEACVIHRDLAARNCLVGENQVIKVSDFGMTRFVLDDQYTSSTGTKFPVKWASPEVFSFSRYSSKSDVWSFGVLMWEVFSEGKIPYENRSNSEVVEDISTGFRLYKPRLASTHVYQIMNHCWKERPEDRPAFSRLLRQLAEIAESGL

[2] = molecular target: Tyrosine-protein kinase Lyn (Homo sapiens, UniProt P07948); assay: Inhibition of LYNa (unknown origin)
Chain of Tyrosine-protein kinase Lyn (P07948 whole entry): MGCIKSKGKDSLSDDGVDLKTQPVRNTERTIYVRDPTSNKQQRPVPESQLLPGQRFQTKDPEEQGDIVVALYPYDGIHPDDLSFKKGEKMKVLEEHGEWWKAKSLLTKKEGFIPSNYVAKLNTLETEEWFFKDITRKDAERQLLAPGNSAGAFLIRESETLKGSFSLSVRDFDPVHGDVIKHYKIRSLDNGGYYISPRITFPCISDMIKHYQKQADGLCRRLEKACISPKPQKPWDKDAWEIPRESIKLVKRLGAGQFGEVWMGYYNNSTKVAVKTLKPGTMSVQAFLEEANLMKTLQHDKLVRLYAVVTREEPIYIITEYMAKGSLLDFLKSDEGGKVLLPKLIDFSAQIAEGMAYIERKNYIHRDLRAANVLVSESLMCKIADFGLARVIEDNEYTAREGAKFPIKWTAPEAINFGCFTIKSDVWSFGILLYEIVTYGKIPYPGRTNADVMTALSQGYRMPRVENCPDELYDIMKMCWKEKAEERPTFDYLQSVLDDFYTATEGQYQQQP

[3] = molecular target: Tyrosine-protein kinase Lck (Homo sapiens, UniProt P06239); assay: Inhibition of LCK (unknown origin)
Chain of Tyrosine-protein kinase Lck (P06239 whole entry): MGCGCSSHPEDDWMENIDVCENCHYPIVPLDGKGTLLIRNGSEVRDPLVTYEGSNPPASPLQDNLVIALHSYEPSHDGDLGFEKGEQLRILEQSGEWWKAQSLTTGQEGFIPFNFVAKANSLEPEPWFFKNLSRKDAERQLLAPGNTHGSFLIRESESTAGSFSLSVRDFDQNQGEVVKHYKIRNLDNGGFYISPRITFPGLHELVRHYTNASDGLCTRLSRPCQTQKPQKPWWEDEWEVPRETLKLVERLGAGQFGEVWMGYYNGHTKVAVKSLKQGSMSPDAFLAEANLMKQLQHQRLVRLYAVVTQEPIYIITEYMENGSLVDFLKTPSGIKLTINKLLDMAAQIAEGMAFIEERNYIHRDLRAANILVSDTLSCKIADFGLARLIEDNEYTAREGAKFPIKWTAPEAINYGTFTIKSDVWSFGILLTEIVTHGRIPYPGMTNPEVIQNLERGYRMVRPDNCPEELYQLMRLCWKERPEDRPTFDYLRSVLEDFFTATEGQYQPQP

Aurora kinase A = molecular target: T2, Aurora kinase A (Homo sapiens, UniProt O14965); assay: Inhibition of Aurora-A (unknown origin)
T2 sequence (O14965 whole entry): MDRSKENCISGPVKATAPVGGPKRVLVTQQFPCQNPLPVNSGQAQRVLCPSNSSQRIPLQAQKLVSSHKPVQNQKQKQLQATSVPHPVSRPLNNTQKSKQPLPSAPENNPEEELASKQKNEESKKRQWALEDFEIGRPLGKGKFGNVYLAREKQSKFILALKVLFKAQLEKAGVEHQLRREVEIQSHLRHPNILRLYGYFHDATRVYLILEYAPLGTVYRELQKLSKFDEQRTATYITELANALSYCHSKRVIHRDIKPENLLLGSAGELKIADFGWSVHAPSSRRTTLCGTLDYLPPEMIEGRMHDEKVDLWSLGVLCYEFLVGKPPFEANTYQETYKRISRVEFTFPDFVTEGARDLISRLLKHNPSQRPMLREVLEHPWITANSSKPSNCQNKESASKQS

[4] = molecular target: T3, Tyrosine-protein kinase Tec (Homo sapiens, UniProt P42680); assay: Inhibition of TEC (unknown origin)
T3 sequence (P42680 whole entry): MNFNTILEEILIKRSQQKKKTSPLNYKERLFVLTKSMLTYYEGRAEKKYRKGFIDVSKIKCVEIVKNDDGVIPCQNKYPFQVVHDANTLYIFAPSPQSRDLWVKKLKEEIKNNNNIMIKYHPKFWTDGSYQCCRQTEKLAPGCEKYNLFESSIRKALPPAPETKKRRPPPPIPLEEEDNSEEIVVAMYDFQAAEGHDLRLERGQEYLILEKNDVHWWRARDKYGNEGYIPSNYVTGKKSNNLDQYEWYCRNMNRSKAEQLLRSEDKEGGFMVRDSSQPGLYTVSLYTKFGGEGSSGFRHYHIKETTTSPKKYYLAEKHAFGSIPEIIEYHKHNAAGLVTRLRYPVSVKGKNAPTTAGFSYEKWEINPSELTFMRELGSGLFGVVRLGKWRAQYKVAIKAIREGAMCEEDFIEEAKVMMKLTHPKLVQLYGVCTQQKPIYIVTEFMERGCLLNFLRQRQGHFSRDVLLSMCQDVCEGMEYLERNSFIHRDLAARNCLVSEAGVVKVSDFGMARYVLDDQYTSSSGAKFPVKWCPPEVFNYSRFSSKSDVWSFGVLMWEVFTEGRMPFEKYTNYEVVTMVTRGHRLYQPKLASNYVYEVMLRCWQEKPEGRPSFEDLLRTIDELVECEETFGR

[5] = molecular target: Cyclin-dependent kinase 2 (Homo sapiens, UniProt P24941); assay: Inhibition of CDK2 (unknown origin)
[6] = molecular target: Mast/stem cell growth factor receptor Kit (Homo sapiens, UniProt P10721); assay: Inhibition of cKIT (unknown origin)
Chain of Mast/stem cell growth factor receptor Kit (P10721 whole entry): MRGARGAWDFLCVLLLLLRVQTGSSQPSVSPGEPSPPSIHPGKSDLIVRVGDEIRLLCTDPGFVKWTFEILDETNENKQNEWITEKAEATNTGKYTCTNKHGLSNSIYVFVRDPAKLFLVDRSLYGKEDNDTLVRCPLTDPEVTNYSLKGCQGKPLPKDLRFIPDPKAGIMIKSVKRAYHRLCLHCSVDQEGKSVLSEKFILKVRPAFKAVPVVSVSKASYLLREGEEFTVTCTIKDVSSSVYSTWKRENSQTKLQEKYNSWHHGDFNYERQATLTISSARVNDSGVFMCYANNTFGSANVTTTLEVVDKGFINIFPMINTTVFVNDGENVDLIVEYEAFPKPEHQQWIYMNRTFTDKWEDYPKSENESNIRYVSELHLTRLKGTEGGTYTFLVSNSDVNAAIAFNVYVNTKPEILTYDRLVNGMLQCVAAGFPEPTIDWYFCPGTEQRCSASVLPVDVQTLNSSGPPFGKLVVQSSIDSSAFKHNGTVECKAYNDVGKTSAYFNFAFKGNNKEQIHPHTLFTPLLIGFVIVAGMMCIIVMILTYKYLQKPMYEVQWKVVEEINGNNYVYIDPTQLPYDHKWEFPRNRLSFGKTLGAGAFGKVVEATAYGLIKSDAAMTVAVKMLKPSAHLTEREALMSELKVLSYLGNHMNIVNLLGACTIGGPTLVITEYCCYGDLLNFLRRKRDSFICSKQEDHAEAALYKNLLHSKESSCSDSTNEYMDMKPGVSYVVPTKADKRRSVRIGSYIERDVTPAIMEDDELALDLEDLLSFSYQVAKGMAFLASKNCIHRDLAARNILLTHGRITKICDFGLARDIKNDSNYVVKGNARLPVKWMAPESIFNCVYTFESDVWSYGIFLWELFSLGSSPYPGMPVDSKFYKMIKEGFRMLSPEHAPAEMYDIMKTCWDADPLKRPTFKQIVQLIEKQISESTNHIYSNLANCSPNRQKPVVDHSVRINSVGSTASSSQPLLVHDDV

[7] = molecular target: Non-receptor tyrosine-protein kinase TYK2 (Homo sapiens, UniProt P29597); assay: Inhibition of TYK2 (unknown origin)
Chain of Non-receptor tyrosine-protein kinase TYK2 (P29597 whole entry): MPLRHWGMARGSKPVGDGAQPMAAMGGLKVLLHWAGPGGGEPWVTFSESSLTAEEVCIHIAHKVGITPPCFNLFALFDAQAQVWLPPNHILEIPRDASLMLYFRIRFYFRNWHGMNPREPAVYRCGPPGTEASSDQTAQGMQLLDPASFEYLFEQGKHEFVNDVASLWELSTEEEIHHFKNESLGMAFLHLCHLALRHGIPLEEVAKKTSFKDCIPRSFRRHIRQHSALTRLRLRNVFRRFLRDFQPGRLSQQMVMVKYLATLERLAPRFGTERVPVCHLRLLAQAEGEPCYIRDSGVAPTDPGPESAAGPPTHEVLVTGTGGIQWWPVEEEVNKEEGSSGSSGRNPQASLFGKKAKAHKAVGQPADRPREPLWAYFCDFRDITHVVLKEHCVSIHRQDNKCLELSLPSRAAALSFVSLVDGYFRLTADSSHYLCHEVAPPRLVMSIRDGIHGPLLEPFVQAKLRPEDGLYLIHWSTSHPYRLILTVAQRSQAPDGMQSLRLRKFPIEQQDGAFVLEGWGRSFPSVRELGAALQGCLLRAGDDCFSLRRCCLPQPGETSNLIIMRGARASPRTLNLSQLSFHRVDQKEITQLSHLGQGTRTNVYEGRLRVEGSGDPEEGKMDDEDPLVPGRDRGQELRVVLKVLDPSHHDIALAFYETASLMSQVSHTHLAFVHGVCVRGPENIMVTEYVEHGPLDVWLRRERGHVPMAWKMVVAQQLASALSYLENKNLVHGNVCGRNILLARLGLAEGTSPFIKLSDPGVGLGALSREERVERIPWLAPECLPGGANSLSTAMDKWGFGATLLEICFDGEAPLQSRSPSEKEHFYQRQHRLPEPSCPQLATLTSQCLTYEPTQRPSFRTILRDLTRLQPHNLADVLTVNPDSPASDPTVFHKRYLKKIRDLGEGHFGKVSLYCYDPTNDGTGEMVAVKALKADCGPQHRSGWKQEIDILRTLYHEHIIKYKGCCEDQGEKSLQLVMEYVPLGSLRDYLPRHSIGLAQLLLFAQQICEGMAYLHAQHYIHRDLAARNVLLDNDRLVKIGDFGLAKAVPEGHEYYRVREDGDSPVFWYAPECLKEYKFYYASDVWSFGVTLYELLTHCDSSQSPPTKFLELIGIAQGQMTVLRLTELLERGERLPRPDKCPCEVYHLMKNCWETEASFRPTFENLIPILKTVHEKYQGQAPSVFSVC

[8] = molecular target: T4, Cytoplasmic tyrosine-protein kinase BMX (Homo sapiens, UniProt P51813); assay: Inhibition of BMX (unknown origin)
T4 sequence (P51813 whole entry): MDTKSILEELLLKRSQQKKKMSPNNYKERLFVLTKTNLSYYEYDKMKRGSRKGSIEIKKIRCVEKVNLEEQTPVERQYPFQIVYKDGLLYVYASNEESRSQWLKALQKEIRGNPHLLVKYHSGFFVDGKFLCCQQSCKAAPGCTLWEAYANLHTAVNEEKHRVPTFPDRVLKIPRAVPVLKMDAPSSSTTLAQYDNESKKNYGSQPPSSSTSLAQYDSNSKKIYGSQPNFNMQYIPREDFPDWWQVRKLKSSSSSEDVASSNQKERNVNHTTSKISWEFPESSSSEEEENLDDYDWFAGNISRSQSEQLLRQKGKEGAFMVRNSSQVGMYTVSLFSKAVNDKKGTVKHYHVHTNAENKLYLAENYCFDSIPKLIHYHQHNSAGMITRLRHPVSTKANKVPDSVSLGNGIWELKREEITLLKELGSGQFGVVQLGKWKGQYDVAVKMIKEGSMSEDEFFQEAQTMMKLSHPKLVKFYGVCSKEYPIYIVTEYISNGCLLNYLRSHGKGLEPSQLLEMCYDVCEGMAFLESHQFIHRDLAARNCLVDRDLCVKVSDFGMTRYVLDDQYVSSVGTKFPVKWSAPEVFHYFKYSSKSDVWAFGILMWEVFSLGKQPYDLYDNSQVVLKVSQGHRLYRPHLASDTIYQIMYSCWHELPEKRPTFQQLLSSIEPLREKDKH

[9] = AUC in mouse at 10 mg/kg, po; format: ADME, organism-based; details: in vivo
[10] = molecular target: Tyrosine-protein kinase BTK (Homo sapiens, UniProt Q06187); assay: Inhibition of human recombinant BTK
Chain of Tyrosine-protein kinase BTK (Q06187 whole entry): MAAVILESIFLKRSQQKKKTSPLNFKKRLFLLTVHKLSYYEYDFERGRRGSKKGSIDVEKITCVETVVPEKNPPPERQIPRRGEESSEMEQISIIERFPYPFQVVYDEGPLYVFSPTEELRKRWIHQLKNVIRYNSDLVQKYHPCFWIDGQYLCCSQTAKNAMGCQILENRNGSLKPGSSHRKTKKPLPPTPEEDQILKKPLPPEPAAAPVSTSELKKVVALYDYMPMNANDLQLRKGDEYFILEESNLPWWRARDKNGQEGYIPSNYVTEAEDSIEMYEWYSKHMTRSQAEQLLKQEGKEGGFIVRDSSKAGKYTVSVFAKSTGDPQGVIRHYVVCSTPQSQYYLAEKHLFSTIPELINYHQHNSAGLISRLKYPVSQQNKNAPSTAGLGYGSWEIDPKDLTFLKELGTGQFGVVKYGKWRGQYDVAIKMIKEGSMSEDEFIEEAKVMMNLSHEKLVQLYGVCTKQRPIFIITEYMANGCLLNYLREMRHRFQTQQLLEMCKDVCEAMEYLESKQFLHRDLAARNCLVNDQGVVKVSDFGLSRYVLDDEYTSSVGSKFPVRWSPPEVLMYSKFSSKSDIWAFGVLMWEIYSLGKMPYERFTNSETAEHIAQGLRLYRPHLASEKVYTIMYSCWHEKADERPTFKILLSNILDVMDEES

[11] = molecular target: T5, Tyrosine-protein kinase TXK (Homo sapiens, UniProt P42681); assay: Inhibition of TXK (unknown origin)
T5 sequence (P42681 whole entry): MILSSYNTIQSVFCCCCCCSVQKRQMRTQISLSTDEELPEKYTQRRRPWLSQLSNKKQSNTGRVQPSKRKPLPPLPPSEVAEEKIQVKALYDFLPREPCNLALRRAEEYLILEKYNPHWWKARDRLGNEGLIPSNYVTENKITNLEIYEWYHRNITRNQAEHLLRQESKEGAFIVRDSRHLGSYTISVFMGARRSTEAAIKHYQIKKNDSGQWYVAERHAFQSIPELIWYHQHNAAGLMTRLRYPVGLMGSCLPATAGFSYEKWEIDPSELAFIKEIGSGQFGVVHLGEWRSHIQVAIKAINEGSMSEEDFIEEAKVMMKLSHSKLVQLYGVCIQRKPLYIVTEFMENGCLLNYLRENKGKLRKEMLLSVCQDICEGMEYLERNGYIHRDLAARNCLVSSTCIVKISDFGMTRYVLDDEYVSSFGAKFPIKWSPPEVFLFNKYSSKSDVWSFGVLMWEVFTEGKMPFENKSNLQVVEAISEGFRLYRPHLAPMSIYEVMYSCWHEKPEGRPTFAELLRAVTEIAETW

[12] = molecular target: Tyrosine-protein kinase JAK2 (Homo sapiens, UniProt O60674); assay: Inhibition of JAK2 (unknown origin)
Chain of Tyrosine-protein kinase JAK2 (O60674 whole entry): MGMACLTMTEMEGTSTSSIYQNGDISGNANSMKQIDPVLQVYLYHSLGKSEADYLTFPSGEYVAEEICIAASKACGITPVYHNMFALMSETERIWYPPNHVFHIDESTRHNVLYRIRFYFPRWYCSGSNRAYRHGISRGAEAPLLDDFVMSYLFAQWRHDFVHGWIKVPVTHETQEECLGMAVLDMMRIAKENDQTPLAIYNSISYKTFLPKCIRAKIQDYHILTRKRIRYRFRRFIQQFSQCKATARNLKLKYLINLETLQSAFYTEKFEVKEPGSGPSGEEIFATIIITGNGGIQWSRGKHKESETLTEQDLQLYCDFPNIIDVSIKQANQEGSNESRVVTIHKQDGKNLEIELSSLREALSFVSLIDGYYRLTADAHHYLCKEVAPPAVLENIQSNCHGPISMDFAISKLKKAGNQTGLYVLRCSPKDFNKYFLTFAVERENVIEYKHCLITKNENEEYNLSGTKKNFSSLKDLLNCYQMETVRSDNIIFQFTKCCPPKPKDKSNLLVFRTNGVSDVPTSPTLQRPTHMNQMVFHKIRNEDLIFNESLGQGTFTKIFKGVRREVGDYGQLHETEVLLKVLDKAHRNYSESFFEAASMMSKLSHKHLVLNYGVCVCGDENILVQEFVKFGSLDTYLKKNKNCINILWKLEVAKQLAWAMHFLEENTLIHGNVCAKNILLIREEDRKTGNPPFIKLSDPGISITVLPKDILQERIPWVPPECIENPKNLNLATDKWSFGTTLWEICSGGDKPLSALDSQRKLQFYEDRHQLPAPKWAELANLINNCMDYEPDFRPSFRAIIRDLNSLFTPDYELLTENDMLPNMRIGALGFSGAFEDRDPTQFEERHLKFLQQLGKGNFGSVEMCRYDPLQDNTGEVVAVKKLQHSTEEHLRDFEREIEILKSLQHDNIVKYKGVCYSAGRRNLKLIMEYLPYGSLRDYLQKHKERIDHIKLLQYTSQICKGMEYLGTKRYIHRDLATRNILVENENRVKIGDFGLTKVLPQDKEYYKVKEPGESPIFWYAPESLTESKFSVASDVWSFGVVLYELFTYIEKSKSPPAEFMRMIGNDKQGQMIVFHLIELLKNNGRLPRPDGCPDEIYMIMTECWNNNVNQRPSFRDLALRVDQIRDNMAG

[13] = Drugrecovery in human liver microsomes after 10 mins; format: ADME
Summary of the method: (§1)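 Test compound at 0.5 μM was incubated with human, rat or mouse liver microsomes for 10 minutes at 37 °C. The readout was the percentage of unchanged compound recovered after incubation.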

[14] = Drugrecovery in rat liver microsomes after 10 mins; format: ADME; summary of the method: as §1
[15] = Drugrecovery in mouse liver microsomes after 10 mins; format: ADME; summary of the method: as §1

| IC50 [1] [nM] | IC50 [2] [nM] | IC50 [3] [nM] | IC50 (Aurora kinase A) [nM] | IC50 [4] [nM] | IC50 [5] [nM] | IC50 [6] [nM] | IC50 [7] [nM] | IC50 [8] [nM] | AUC [9] [µM·h] | IC50 [10] [nM] | IC50 [11] [nM] | IC50 [12] [nM] | remaining at 10 min [13] [%] | remaining at 10 min [14] [%] | remaining at 10 min [15] [%] | Structure (SMILES) |
| --- | --- | --- | --- | --- | --- | --- | --- | --- | --- | --- | --- | --- | --- | --- | --- | --- |
| 39 | 68 | 81 | 444 | 116 | 610 | 41 | 753 | 119 | 25.6 | 15 | 119 | – | – | – | – | CN1CCN(C(=O)c2ccc3c(c2)[nH]c2c(C(N)=O)ccc(-c4ccccc4F)c23)CC1 |
| 55 | 204 | 108 | > 2000 | 162 | 2700 | 471 | > 2000 | 193 | – | – | 172 | 212 | – | – | – | CC(=O)Nc1cccc(-c2ccc(C(N)=O)c3[nH]c4cc(C(=O)N5CCN(C)CC5)ccc4c23)c1C |
| 115 | 824 | 569 | 493 | 41 | > 50000 | 1050 | 14300 | 109 | – | 3 | 95 | – | – | – | – | CN1CCN(C(=O)c2ccc3c(c2)[nH]c2c(C(N)=O)ccc(-c4cccc(NC(=O)c5ccc(N(C)C)cc5)c4F)c23)CC1 |
| – | – | – | – | – | – | – | – | – | – | – | – | – | < 3 | < 3 | < 3 | CC(C)(C)c1ccc(C(=O)N[C@@H]2CCCN(c3ccc(C(N)=O)c(Nc4ccc(C(=O)N5CCOCC5)cc4)n3)C2)cc1 |
